Source: ChEMBL document CHEMBL2157880, “Synthesis, antimycobacterial and antibacterial activity of ciprofloxacin derivatives containing a N-substituted benzyl moiety” (2012)
≈ marks a conversion by molar mass, not a printed value.

These compounds were tested on Pseudomonas aeruginosa (assay: Antibacterial activity against Pseudomonas aeruginosa 10-18 after 18 to 24 hrs by NCCLS method).
Format: functional
Outline: (§1)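 Standard NCCLS (M100-S11) MIC testing against Gram-positive and Gram-negative strains. Plates were incubated at 35 °C for 18–24 h. The MIC was read as the lowest concentration giving complete inhibition of visible bacterial growth.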
Work on COc1ccc(CN2CCN(c3cc4c(cc3F)c(=O)c(C(=O)O)cn4C3CC3)CC2)c(Cl)c1OC yielded an MIC of 128 µg/mL (≈ 248 µM).

Each compound was assayed on Enterococcus faecium (assay: Antibacterial activity against Enterococcus faecium 10-9 after 18 to 24 hrs by NCCLS method).
Format: functional
Outline: as §1
COc1ccc(CN2CCN(c3cc4c(cc3F)c(=O)c(C(=O)O)cn4C3CC3)CC2)c(Cl)c1OC was tested, and the MIC was 32 µg/mL (≈ 62 µM).

These compounds were tested on Escherichia coli (assay: Antibacterial activity against Escherichia coli ATCC 25922 after 18 to 24 hrs by NCCLS method).
Format: functional
Outline: as §1
COc1ccc(CN2CCN(c3cc4c(cc3F)c(=O)c(C(=O)O)cn4C3CC3)CC2)c(Cl)c1OC gave an MIC of 1 µg/mL (≈ 1.94 µM).

The compounds below were run on Staphylococcus aureus (assay: Antibacterial activity against methicillin-resistant Staphylococcus aureus 10-15 after 18 to 24 hrs by NCCLS method).
Format: functional
Outline: (§2)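 Incubated at 35 °C for 18–24 h under NCCLS (M100-S11) standards. MIC was read as the lowest concentration giving complete inhibition of visible bacterial growth.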
In the case of COc1ccc(CN2CCN(c3cc4c(cc3F)c(=O)c(C(=O)O)cn4C3CC3)CC2)c(Cl)c1OC, the MIC is reported as 64 µg/mL (≈ 124 µM).

Each compound was assayed on Escherichia coli (assay: Antibacterial activity against extended spectrum beta-lactamases producing Escherichia coli 10-2 after 18 to 24 hrs by NCCLS method).
Format: functional
Outline: as §1
For COc1ccc(CN2CCN(c3cc4c(cc3F)c(=O)c(C(=O)O)cn4C3CC3)CC2)c(Cl)c1OC, the MIC was greater than 128 µg/mL.

What follows are compounds tested on Streptococcus pneumoniae (assay: Antibacterial activity against Streptococcus pneumoniae 10-1 after 18 to 24 hrs by NCCLS method).
Format: functional
Outline: as §1
COc1ccc(CN2CCN(c3cc4c(cc3F)c(=O)c(C(=O)O)cn4C3CC3)CC2)c(Cl)c1OC was tested, and the MIC was 2 µg/mL (≈ 3.88 µM).

What follows are compounds tested on Staphylococcus epidermidis (assay: Antibacterial activity against methicillin-sensitive Staphylococcus epidermidis 10-11 after 18 to 24 hrs by NCCLS method).
Format: functional
Outline: as §1
COc1ccc(CN2CCN(c3cc4c(cc3F)c(=O)c(C(=O)O)cn4C3CC3)CC2)c(Cl)c1OC gave an MIC of 1 µg/mL (≈ 1.94 µM).

What follows are compounds tested on Klebsiella pneumoniae (assay: Antibacterial activity against Klebsiella pneumoniae 10-4 after 18 to 24 hrs by NCCLS method).
Format: functional
Outline: as §1
For COc1ccc(CN2CCN(c3cc4c(cc3F)c(=O)c(C(=O)O)cn4C3CC3)CC2)c(Cl)c1OC, the MIC was greater than 128 µg/mL.

The compounds below were run on Staphylococcus epidermidis (assay: Antibacterial activity against methicillin-resistant Staphylococcus epidermidis 10-13 after 18 to 24 hrs by NCCLS method).
Format: functional
Outline: as §2
COc1ccc(CN2CCN(c3cc4c(cc3F)c(=O)c(C(=O)O)cn4C3CC3)CC2)c(Cl)c1OC showed an MIC of 32 µg/mL (≈ 62 µM).

What follows are compounds tested on Pseudomonas aeruginosa (assay: Antibacterial activity against Pseudomonas aeruginosa 10-12 after 18 to 24 hrs by NCCLS method).
Format: functional
Outline: as §1
In the case of COc1ccc(CN2CCN(c3cc4c(cc3F)c(=O)c(C(=O)O)cn4C3CC3)CC2)c(Cl)c1OC, the MIC is reported as 64 µg/mL (≈ 124 µM).

Each compound was assayed on Enterococcus faecalis (assay: Antibacterial activity against Enterococcus faecalis 10-7 after 18 to 24 hrs by NCCLS method).
Format: functional
Outline: as §1
COc1ccc(CN2CCN(c3cc4c(cc3F)c(=O)c(C(=O)O)cn4C3CC3)CC2)c(Cl)c1OC was tested, and the MIC was 32 µg/mL (≈ 62 µM).

The compounds below were run on Klebsiella pneumoniae (assay: Antibacterial activity against Klebsiella pneumoniae 10-3 after 18 to 24 hrs by NCCLS method).
Format: functional
Outline: as §1
COc1ccc(CN2CCN(c3cc4c(cc3F)c(=O)c(C(=O)O)cn4C3CC3)CC2)c(Cl)c1OC gave an MIC of 32 µg/mL (≈ 62 µM).

What follows are compounds tested on Streptococcus pneumoniae (assay: Antibacterial activity against Streptococcus pneumoniae 10-6 after 18 to 24 hrs by NCCLS method).
Format: functional
Outline: as §1
Compound COc1ccc(CN2CCN(c3cc4c(cc3F)c(=O)c(C(=O)O)cn4C3CC3)CC2)c(Cl)c1OC has an MIC of 64 µg/mL (≈ 124 µM).

Each compound was assayed on Escherichia coli (assay: Antibacterial activity against Escherichia coli 10-1 after 18 to 24 hrs by NCCLS method).
Format: functional
Outline: as §1
For COc1ccc(CN2CCN(c3cc4c(cc3F)c(=O)c(C(=O)O)cn4C3CC3)CC2)c(Cl)c1OC, the MIC was greater than 128 µg/mL.

What follows are compounds tested on Pseudomonas aeruginosa (assay: Antibacterial activity against Pseudomonas aeruginosa 10-5 after 18 to 24 hrs by NCCLS method).
Format: functional
Outline: as §1
In the case of COc1ccc(CN2CCN(c3cc4c(cc3F)c(=O)c(C(=O)O)cn4C3CC3)CC2)c(Cl)c1OC, the MIC is reported as 64 µg/mL (≈ 124 µM).

These compounds were tested on Klebsiella pneumoniae (assay: Antibacterial activity against Klebsiella pneumoniae 10-2 after 18 to 24 hrs by NCCLS method).
Format: functional
Outline: as §1
COc1ccc(CN2CCN(c3cc4c(cc3F)c(=O)c(C(=O)O)cn4C3CC3)CC2)c(Cl)c1OC was tested, and the MIC was greater than 128 µg/mL.

What follows are compounds tested on Escherichia coli (assay: Antibacterial activity against Escherichia coli 10-3 after 18 to 24 hrs by NCCLS method).
Format: functional
Outline: as §1
COc1ccc(CN2CCN(c3cc4c(cc3F)c(=O)c(C(=O)O)cn4C3CC3)CC2)c(Cl)c1OC gave an MIC greater than 128 µg/mL.

These compounds were tested on Pseudomonas aeruginosa (assay: Antibacterial activity against Pseudomonas aeruginosa 10-15 after 18 to 24 hrs by NCCLS method).
Format: functional
Outline: as §1
COc1ccc(CN2CCN(c3cc4c(cc3F)c(=O)c(C(=O)O)cn4C3CC3)CC2)c(Cl)c1OC was tested, and the MIC was 64 µg/mL (≈ 124 µM).

Each compound was assayed on Enterococcus faecalis (assay: Antibacterial activity against Enterococcus faecalis 10-6 after 18 to 24 hrs by NCCLS method).
Format: functional
Outline: as §1
COc1ccc(CN2CCN(c3cc4c(cc3F)c(=O)c(C(=O)O)cn4C3CC3)CC2)c(Cl)c1OC was tested, and the MIC was 64 µg/mL (≈ 124 µM).
